Source: PubChem BioAssay (several laboratories)
Only some compounds are listed: those with a hit (about 2.1% of all), similar ones and a draw of the others.
EBI2 block: EBI2 receptor antagonists, beta-arrestin recruitment, primary screen, cell-based, luminescence, 7a,25-OHC stimulation, uHTS; G-protein coupled receptor 183 (Homo sapiens), P32249; 7a,25-OHC stimulated; inhibition, % at 5 µM; 0.81% of 360,000 active; AID 651636, 2012; in the data active means inhibition above about 38%;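 further: enzyme fragment complementation signal reports receptor beta-arrestin coupling in cells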
Target sequence (P32249 whole entry, looked up, the tested form may be a part): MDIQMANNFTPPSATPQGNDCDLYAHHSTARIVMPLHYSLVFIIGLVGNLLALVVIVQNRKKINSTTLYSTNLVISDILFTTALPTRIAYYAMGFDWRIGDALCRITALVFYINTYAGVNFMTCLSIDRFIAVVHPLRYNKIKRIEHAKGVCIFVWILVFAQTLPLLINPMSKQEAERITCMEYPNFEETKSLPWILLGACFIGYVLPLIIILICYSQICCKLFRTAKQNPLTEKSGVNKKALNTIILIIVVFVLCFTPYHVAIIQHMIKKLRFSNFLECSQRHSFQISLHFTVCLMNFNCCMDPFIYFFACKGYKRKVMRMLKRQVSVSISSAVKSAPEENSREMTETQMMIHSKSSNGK
CXCR6 block: CXCR6 receptor inhibitors, primary screen, cell-based, beta-arrestin, luminescence, CHO-K1 PathHunter, 1536-well | C-X-C chemokine receptor type 6 (Homo sapiens), O00574 | inhibition, % at 20 µM | 0.36% of 360,000 active; in the data active means inhibition above about 34%, passing the limit was not always enough;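 further: antagonist mode with CXCL16 agonist at 10 nM final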
CCR6 antag: CCR6 receptor antagonists, primary screen, cell-based, CHO-K1, luminescence, beta-arrestin, uHTS | C-C chemokine receptor type 6 (Homo sapiens), P51684 | CHO-K1 CCR6 PathHunter beta-arrestin, CCL20-stimulated | inhibition, % at 20 µM | 0.49% of 340,000 active | AID 493098, 2011;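 active means compounds whose inhibition of the agonist-driven luminescence signal at 20 µM reaches about 50%, limit read from the data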;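 further: cells stimulated with CCL20 at 14 nM final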
APJ agonist: agonists of human apelin receptor APJ, primary screen, CHO-K1 cells, PathHunter beta-arrestin, luminescence; activation, % at 20 µM; 0% DMSO wells, 100% apelin; 0.11% of 330,000 active;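 active means activation more than six SD over the plate average, tested at 20 µM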
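Assay system – PathHunter CHO-K1 APJ (AGTRL-1) beta-arrestin reporter cells · Compound – one dose, 20 µM compound, 1% DMSO · Timing – compound 90 min 25 °C, reagent 1 h · Measured by – luminescence from split beta-galactosidase complementation, Galacton Star/Emerald II substrate · Measure – beta-arrestin recruitment to APJ as agonist activity, luminescent signal · Benchmarks – DMSO vs Apelin-13 10 nM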
APJ antagonist: antagonists of human apelin receptor APJ, primary screen, CHO-K1 cells, beta-arrestin complementation, luminescence | P35414 | inhibition, % at 20 µM | 0.32% of 330,000 active;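 active means inhibition above about 40% at 20 µM, limit read from the data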;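 further: cells challenged with 10 nM apelin-13 agonist together with compound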
m5-HT2A agonist: mouse Htr2a agonists via beta-arrestin recruitment, primary screen, cell-based, luminescence; CHO-K1 mHTR2A beta-arrestin complementation; percent of 30 µM serotonin response; AID 624169, 2012; 0.66% of 360,000 active; 5-hydroxytryptamine receptor 2A (Mus musculus), P35363; activation, % at 7.6 µM;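 active means activation above a run cutoff, the mean activation of all tested compounds plus 3 SD, cut at about 14% in these data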
OPRM1 ag: OPRM1 agonists via beta-arrestin recruitment, confirmation, counter-screen for mouse HTR2A agonist project, cell-based, luminescence, single concentration | AID 624380, 2012 | activation, % at 9.3 µM | 5.3% of 2,300 active | shares compounds with m5-HT2A agonist | U2OS OPRM1 beta-arrestin PathHunter; DMSO 0%, DAMGO 9.3 µM 100%;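 active means mean activation above the mean of DMSO-only wells plus 3 SD, cut at about 0.5% in these data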
HTR2A ag conf: mouse HTR2A agonists, beta-arrestin recruitment, confirmation, cell-based, luminescence, CHO-K1 PathHunter, triplicate; activation, % at 7.6 µM; AID 624381, 2012; DMSO 0%, 30 µM serotonin 100%; 19% of 2,300 active; shares compounds with m5-HT2A agonist;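 active means mean activation across triplicates above the hit threshold derived in the original primary screen, cut at about 15% in these data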
Hits are given with their value; 0 = inactive; - = no result given.

SMILES	EBI2 block	CXCR6 block	CCR6 antag	APJ agonist	APJ antagonist	m5-HT2A agonist	OPRM1 ag	HTR2A ag conf
O=C(O)C1CCCCC1C(=O)NCCc1c[nH]c2ccccc12 (centres undefined)	0	0	0	0	0	38.1	0	15.5
CC(C)C(=O)N(c1ccc2oc(=O)sc2c1)S(=O)(=O)c1cccs1	0	0	0	0	0	0	-	-
COc1ccc(C(CNC(=O)c2ccccc2C)N2CCCC2)cc1 (centres undefined)	0	0	0	0	0	31	0	0
COC(=O)c1[nH]c2ccccc2c1NC(=O)CCN1CCSCC1	0	0	0	0	0	16	0	0
O=C(NNS(=O)(=O)c1ccccc1Cl)c1nn(-c2ccc(F)cc2)ccc1=O	0	0	0	0	0	0	-	-
COc1ccccc1NS(=O)(=O)c1ccc(C)c(C(=O)NCC(c2cccs2)N2CCOCC2)c1 (centres undefined)	0	0	0	-	-	19	0	0
O=C(NCCCO)C(=O)NCC1OCCCN1S(=O)(=O)c1cccs1 (centres undefined)	0	0	0	0	0	16	0.9	0
Cc1ccc(S(=O)(=O)N2CCN(C(=O)COC(=O)COc3ccccc3)CC2)cc1	0	0	0	0	0	0	-	-
Nc1ccc(S(=O)(=O)Nc2ccnn2-c2ccccc2)cc1	0	0	0	0	0	19	0	0
CCC1CSC(Nc2ccc(C(=O)/C=C/c3ccc(OC)c(OC)c3)cc2)=N1 (centres undefined)	0	0	0	0	0	0	-	-
Cc1cc(Br)c2c(c1)/C(=C/C(=O)c1cccs1)C(=O)N2	0	0	0	0	0	0	-	-
O=C(NCc1ccccc1)C1C(c2ccccc2)=Nc2ccccc2N1C(=O)c1cnccn1 (centres undefined)	0	-	-	-	-	14.4	0	0
CN1CCC(=NNC(=O)CN(c2ccc([N+](=O)[O-])cc2)S(=O)(=O)c2ccccc2)CC1	0	0	0	0	0	16.8	0	0
COc1ccc2c(c1)c(=O)oc1cc(OCC(=O)NC3CC3)ccc12	0	0	0	0	0	15	0	0
COc1ccc2[nH]cc(CCNS(=O)(=O)c3ccc(NC(C)=O)cc3)c2c1	0	0	0	0	0	30.7	0	15.0
Cc1nn(-c2ccccc2)c2c1C(c1cccs1)C(C#N)=C(N)O2 (centres undefined)	0	0	0	0	0	0	-	-
CN(C(=O)COC(=O)Cc1c(F)cccc1Cl)c1c(N)n(Cc2ccccc2)c(=O)[nH]c1=O	0	0	0	0	0	0	-	-
C/C(=C\C(=O)c1ncc(C(F)(F)F)cc1Cl)N(C)C	0	0	0	0	0	20.8	0	0
CCOC(=O)c1ccc(NC(=O)CCS(=O)(=O)Cc2ccccc2)cc1	0	0	0	0	0	15	0	0
CC1=C(C(=O)N2CCOCC2)CC(CC(=O)NCc2ccco2)C(=O)N1Cc1ccccc1 (centres undefined)	0	0	-	-	-	0	-	-
Cn1c(=O)[nH]c(=O)c2c1nc(SCC(=O)O)n2Cc1ccccc1	0	0	0	0	0	0	-	-
O=C(C1=C[C@@H](C2CC2)C[C@@H](OCc2ccc(CO)cc2)O1)N1CCN(Cc2ccccc2)CC1	0	0	0	0	0	0	-	-
COc1ccc(OC)c(C(=O)N(C)C2CCCN(Cc3ccccc3F)C2)c1 (centres undefined)	0	0	0	0	0	0	-	-
Cc1cccc(N2C(=O)C3C4CC(=O)C(c5ccccc54)C3C2=O)c1C (centres undefined)	0	0	0	0	0	0	-	-
OCCCNc1ncnc2c1ncn2[C@H]1CN(Cc2ccncc2)C[C@@H](CO)O1	0	0	-	-	-	0	-	-
SMILES	EBI2 block	CXCR6 block	CCR6 antag	APJ agonist	APJ antagonist	m5-HT2A agonist	OPRM1 ag	HTR2A ag conf
CCN(CC(=O)NCc1ccc(F)cc1)C(=O)c1cccnc1SC	0	0	0	0	0	15	0	0
N#Cc1ccc(C(=O)Nc2nnc(-c3cccs3)o2)cc1	0	0	0	0	0	0	-	-
Cc1ccc(-n2nc3c(=O)n(CCCC(=O)NCCN4CCN(C)CC4)nc(C)c3c2C)cc1	0	0	0	0	0	21	0	0
O=C(C[C@H]1C[C@H](C(=O)N2CCOCC2)[C@@]2(CCC3CCCC3)c3[nH]c4cc(-c5ccco5)ccc4c3CCN2C1=O)NCCN1CCOCC1	0	0	0	-	-	0	-	-
COC(=O)C1(CC2CC(c3cccc(Br)c3)=NO2)CCN(C(=O)OC(C)(C)C)CC1 (centres undefined)	0	0	0	0	0	0	-	-
COCCCNC(=O)C[C@H]1C[C@H](C(=O)N2CCOCC2)[C@@]2(CCC3CCCC3)c3[nH]c4cc(-c5ccco5)ccc4c3CCN2C1=O	0	0	0	-	-	15	0	0
Cc1cccc[n+]1CC(=O)/C=C1\N(C)c2ccccc2C1(C)C	0	0	0	0	0	0	-	-
COc1cc(-c2ccc3c(=O)c4ccccc4n(C)c3c2)cc(OC)c1OC	0	0	0	0	0	18	0	0
O=C(Nc1nc2ccccc2n1CCN1CCCC1)c1ccc(Cl)cc1	0	0	0	0	0	0	-	-
O=C(CSc1nnc(CNC(=O)c2ccc(F)cc2)o1)Nc1nccs1	0	0	0	0	0	14	0	0
Cc1nn(Cc2c(Cl)cccc2Cl)c(Cl)c1/C=C/C(=O)OCC(=O)NCC(F)(F)F	0	0	0	0	0	0	-	-
C[C@H](CO)N1C[C@H](C)[C@@H](CN(C)C(=O)Nc2ccc3c(c2)OCO3)Oc2ccc(NS(=O)(=O)c3ccccc3)cc2C1=O	0	0	0	0	0	15	0	0
CCCC(=O)Nc1ccc(NC(=O)c2cc3ccccc3o2)c(OC)c1	0	0	0	0	0	0	-	-
OC(COc1ccc2cc(Br)ccc2c1)CN1CCCC1 (centres undefined)	0	0	0	0	0	0	-	-
COc1ccccc1NC(=S)NCc1ccc2c(c1)cc(C)n2C	0	0	0	0	0	0	-	-
CC(C)(C)NC(=O)C(c1cc2ccccc2o1)n1c(=O)c(-c2cc3ccccc3[nH]2)nc2ccccc21 (centres undefined)	0	-	-	-	-	31	0	0
COc1cc(OC)c(NC(=O)c2cncn2-c2ccc(F)cc2)cc1Cl	0	0	0	0	0	15	0	0
CC(C)NC(=O)C(=O)NC1CCCCCC1	0	0	0	0	0	0	-	-
CCN1/C(=C2/SC(=S)NC2=O)Sc2ccccc21	0	0	0	0	0	0	-	-
